Several values for one entry are separate records, joined by “and”; a condition that tells them apart may be missing. Equal entries are not always repeated. Values belong to the molecule of their own block, whether it stands above or below them.
Legend:
[1] = molecular target: T1, Telomerase reverse transcriptase (Homo sapiens, UniProt O14746); experiment: Apparent telomerase inhibition by mixed mechanism
[2] = molecular target: T1, Telomerase reverse transcriptase; experiment: Effect of substituent bulk on telomerase inhibition at 25 uM
Summary of the method: (§1)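 HeLa cell extract (60 µg total protein) as the telomerase source in a primer-extension assay with 1 µM 5′-biotinylated (TTAGGG)3 primer, 1.2 µM 32P-dGTP, and 1 mM each of dATP and dTTP. Buffer was Tris-OAc at pH 8.5 with KOAc, MgCl2, BME and spermidine. Porphyrin was fixed at 25 µM and reactions ran at 37 °C for 30 min. Products were run on 8% denaturing PAGE and quantified by autoradiogram densitometry, giving % inhibition relative to a porphyrin-free control.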

[3] = molecular target: T1, Telomerase reverse transcriptase; experiment: Apparent telomerase inhibition by G-quadruplex mechanism
[4] = molecular target: T1, Telomerase reverse transcriptase; experiment: Percentage inhibition of human telomerase at 25 uM concentration in HeLa cell; assay type: cell-based; summary of the method: as §1
[5] = molecular target: T1, Telomerase reverse transcriptase; experiment: Effect of uncharged hydrogen bonding group on telomerase inhibition at 25 uM; summary of the method: as §1
[6] = molecular target: T1, Telomerase reverse transcriptase; experiment: Effect of meso group on telomerase inhibition at 25 uM; summary of the method: as §1
[7] = molecular target: T1, Telomerase reverse transcriptase; experiment: Effect of combination of charged and hydrogen bonding groups on telomerase inhibition at 25 uM; summary of the method: as §1
[8] = molecular target: T1, Telomerase reverse transcriptase; experiment: Effect of varying the number and disposition of charged groups around the compound nucleus on telomerase inhibition at 25 uM; summary of the method: as §1
[9] = molecular target: T1, Telomerase reverse transcriptase; experiment: Dependence of telomerase inhibition on the ability to stack with G-tetrads; conditions: concentration not given here; summary of the method: as §1

T1 sequence (O14746 whole entry): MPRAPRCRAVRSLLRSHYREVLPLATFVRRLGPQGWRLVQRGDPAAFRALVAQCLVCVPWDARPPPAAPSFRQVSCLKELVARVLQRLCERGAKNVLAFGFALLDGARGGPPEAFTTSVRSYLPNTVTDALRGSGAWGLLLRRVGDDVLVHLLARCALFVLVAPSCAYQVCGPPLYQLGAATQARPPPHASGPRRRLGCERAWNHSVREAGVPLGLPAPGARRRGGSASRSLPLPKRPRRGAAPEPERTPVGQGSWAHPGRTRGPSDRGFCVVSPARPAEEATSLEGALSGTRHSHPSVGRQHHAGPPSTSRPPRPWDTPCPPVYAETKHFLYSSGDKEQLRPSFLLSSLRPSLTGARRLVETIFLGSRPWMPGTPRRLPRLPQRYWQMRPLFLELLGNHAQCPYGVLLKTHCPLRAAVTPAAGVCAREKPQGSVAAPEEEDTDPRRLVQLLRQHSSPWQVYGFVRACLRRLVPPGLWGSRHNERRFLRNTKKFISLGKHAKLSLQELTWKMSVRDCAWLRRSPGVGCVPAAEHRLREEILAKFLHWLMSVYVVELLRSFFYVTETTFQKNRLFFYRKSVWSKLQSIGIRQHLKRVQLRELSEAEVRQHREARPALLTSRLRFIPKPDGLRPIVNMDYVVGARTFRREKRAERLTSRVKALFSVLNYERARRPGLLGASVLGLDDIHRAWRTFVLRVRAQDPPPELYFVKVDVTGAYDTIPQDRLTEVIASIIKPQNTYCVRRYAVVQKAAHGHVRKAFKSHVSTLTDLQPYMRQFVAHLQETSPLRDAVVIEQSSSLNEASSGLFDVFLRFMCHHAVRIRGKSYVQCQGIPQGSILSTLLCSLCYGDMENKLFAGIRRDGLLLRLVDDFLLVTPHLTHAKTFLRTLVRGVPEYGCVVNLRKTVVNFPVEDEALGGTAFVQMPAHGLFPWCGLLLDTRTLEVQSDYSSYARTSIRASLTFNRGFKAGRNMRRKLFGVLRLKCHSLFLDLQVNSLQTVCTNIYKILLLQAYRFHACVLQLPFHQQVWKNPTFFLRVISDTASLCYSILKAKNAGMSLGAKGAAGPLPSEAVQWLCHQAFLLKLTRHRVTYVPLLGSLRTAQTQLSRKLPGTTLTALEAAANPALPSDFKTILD

Compound: C[n+]1ccc(-c2c3nc(c(-c4ccc(C(=O)NCCBr)cc4)c4nc(c(-c5cc[n+](C)cc5)c5ccc([nH]5)c(-c5cccc(C(=O)NCCBr)c5)c5ccc2[nH]5)C=C4)C=C3)cc1
IC50 [1]: 15 µM

Compound: C[n+]1cccc(-c2c3nc(c(-c4ccc[n+](C)c4)c4ccc([nH]4)c(-c4ccc[n+](C)c4)c4ccc([nH]4)c(-c4ccc[n+](C)c4)c4nc2C=C4)C=C3)c1
inhibition [2]: 50%
IC50 [3]: 25 µM and 12 µM

Compound: OCC[n+]1ccc(-c2c3nc(c(-c4cc[n+](CCO)cc4)c4ccc([nH]4)c(-c4cc[n+](CCO)cc4)c4ccc([nH]4)c(-c4cc[n+](CCO)cc4)c4nc2C=C4)C=C3)cc1
IC50 [1]: 30 µM

inhibition [4]: 0%
Compound: CC1=C(CCNCCN)c2cc3[nH]c(cc4[nH]c(cc5nc(cc1n2)C(C)=C5CCNCCN)c(C)c4CCNCCN)c(CCNCCN)c3C

Compound: C[n+]1cccc(-c2c3nc(c(-c4cc5ccccc5[n+](C)c4)c4ccc([nH]4)c(-c4ccc[n+](C)c4)c4nc(c(-c5cc6ccccc6[n+](C)c5)c5ccc2[nH]5)C=C4)C=C3)c1
IC50 [1]: 10 µM

Compound: C[n+]1cccc(-c2c3ccc([nH]3)c(-c3cc4ccccc4[n+](C)c3)c3nc(c(-c4cc5ccccc5[n+](C)c4)c4nc(c(-c5cc6ccccc6[n+](C)c5)c5ccc2[nH]5)C=C4)C=C3)c1
IC50 [1]: 5 µM

inhibition [5]: 28%
inhibition [6]: 32%
inhibition [7]: 30%
inhibition [8]: 37%
inhibition [2]: 28%
inhibition [9]: 14%
Compound: C[n+]1cc(-c2c3nc(c(-c4cc5ccccc5[n+](C)c4)c4ccc([nH]4)c(-c4cc5ccccc5[n+](C)c4)c4ccc([nH]4)c(-c4cc5ccccc5[n+](C)c4)c4nc2C=C4)C=C3)cc2ccccc21

Compound: C[n+]1ccc(-c2c3nc(c(-c4cc[n+](C)cc4)c4ccc([nH]4)c(-c4cc[n+](C)cc4)c4nc(c(-c5cc[n+](C)cc5)c5ccc2[nH]5)C=C4)C=C3)cc1 [TMPYP4 CHLORIDE]
IC50 [3]: 6.25 µM and 10 µM

Compound: C[n+]1ccc(-c2c3nc(c(-c4cc[n+](C)cc4)c4ccc([nH]4)c(-c4cc[n+](C)cc4)c4ccc([nH]4)c(-c4cc[n+](C)cc4)c4nc2C=C4)C=C3)cc1
inhibition [5]: 60%
inhibition [6]: 67%
inhibition [7]: 60%
inhibition [8]: 62%
inhibition [2]: 60%
inhibition [9]: 66%
